Reference: PubChem BioAssay AID588750 (Vanderbilt Specialized Chemistry Center, 2011)
Activity calls are given as the source filed them.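 How the source made its calls: active means compounds with a dose-dependent response, reported with half-maximal potency and percent of the acetylcholine maximum; inactive means the rest.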

molecular target: Muscarinic acetylcholine receptor M3 (Rattus norvegicus) (UniProt P08483); assay: potentiation of ACh response at rat M3 – CHO cells, Fluo-4 calcium mobilization, selectivity assay for M4 PAM project, dose response (AID 588750); conditions: CHO rat M3, Fluo-4 calcium mobilization; series mostly up to 30 µM; percent of ACh max: at the top concentration
How it was run: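 Assay system: CHO cells with stable rat M3 receptor; reagent: acetylcholine at EC20, followed by acetylcholine at EC80; incubation: 144 s compound pre-exposure, 37 °C reading; signal: Fluo-4 AM calcium flux, kinetic fluorescence; benchmarks: 1 mM ACh maximum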

Row | Compound | percent of ACh max
1 | Cc1nc2sc(C(=O)NCc3cccc(F)c3F)c(N)c2c(C)c1Cl | 15.9 (inactive)
2 | Cc1nc2sc(C(=O)NCc3nccs3)c(N)c2c(C)c1Cl | 20.6 (inactive)
3 | Cc1nc2sc(C(=O)NCCc3ccncc3)c(N)c2c(C)c1Cl | 19.2 (inactive)
4 | Cc1nc2sc(C(=O)NC3CC3)c(N)c2c(C)c1Cl | 19.5 (inactive)
5 | Cc1nc2sc(C(=O)NCc3ccncn3)c(N)c2c(C)c1Cl | 17.7 (inactive)
6 | Cc1nc2sc(C(=O)NCc3ccccc3)c(N)c2c(C)c1Cl | 14.2 [at 37.4 µM] (inactive)
7 | Cc1nc2sc(C(=O)NCc3ccncc3)c(N)c2c(C)c1Cl | 16.7 [at 45.3 µM] (inactive)
8 | Cc1nc2sc(C(=O)NCc3ccc4c(c3)OCO4)c(N)c2c(C)c1Cl | 14.8 [at 36.8 µM] (inactive)
9 | Cc1nc2sc(C(=O)NCc3cccnc3)c(N)c2c(C)c1Cl | 13.5 [at 45.3 µM] (inactive)
